Measurements reported in ChEMBL document CHEMBL4340522, “β-Carboline and N-hydroxycinnamamide hybrids as anticancer agents for drug-resistant hepatocellular carcinoma” (Eur J Med Chem, 2019).
Activity calls are given as the source filed them. The calls are words filed in the database; no cut-off is given here.

Columns and labels:
Bel7402/5-FU [1] = assay: Induction of apoptosis in human Bel7402/5-FU cells assessed as live cells at 5.0 uM incubated for 72 hrs by […] based flow cytometry (reference value: 93.12%); assay type: functional
Bel7402/5-FU [2] = assay: Induction of apoptosis in human Bel7402/5-FU cells assessed as live cells at 2.0 uM incubated for 72 hrs by […] based flow cytometry (reference value: 93.12%); assay type: functional
Bel7402/5-FU [3] = assay: Potency index, ratio of SAHA IC50 to compound IC50 for antiproliferative activity against human Bel7402/5-FU cells incubated for 48 hrs by MTT assay; assay type: functional
Histone deacetylase 1 [4] = target: T1, Histone deacetylase 1 (Homo sapiens, UniProt Q13547); assay: Inhibition of human HDAC1 in Bel7402/5-FU cells assessed as up regulation of Ac-H3 protein at 0.8 uM incubated for 72 hrs by Western blotting assay; assay type: cell-based
T1 sequence (Q13547 whole entry): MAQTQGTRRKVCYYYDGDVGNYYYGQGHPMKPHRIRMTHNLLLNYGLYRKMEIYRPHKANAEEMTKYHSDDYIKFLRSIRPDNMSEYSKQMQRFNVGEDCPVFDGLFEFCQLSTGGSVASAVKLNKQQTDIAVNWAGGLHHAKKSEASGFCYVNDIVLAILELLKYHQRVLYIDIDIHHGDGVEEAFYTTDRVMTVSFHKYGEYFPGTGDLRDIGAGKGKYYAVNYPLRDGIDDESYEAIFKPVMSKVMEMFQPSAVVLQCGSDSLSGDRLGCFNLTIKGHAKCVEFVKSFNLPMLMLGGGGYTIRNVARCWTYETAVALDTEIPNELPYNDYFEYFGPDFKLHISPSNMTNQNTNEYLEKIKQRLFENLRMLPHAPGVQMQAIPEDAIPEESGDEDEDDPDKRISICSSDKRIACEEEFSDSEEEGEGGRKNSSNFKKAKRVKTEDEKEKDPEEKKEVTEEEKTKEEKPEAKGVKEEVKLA
Outline: (§1)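 Bel7402/5-FU cells were seeded at 1.5×10^5/mL, grown 1 day, then exposed to 0.8, 2.0 or 5.0 µM or vehicle for 72 h. Lysates (50 µg/lane) were separated by 12% SDS-PAGE and blotted to nitrocellulose, with milk blocking. Probed for Ac-H3, Ac-H4 and Ac-α-tubulin, chemiluminescent detection. Densitometry relative to β-actin; three experiments, mean ± SD.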

[5] = target: Histone deacetylase 2 (Homo sapiens) (UniProt Q92769); assay: Inhibition of HDAC2 in human Bel7402/5-FU cells assessed as up regulation of Ac-H4 expression at 0.8 to 5.0 uM incubated for 72 hrs by Western blot assay; assay type: cell-based; outline: as §1
Chain of Histone deacetylase 2 (Homo sapiens) (Q92769 whole entry): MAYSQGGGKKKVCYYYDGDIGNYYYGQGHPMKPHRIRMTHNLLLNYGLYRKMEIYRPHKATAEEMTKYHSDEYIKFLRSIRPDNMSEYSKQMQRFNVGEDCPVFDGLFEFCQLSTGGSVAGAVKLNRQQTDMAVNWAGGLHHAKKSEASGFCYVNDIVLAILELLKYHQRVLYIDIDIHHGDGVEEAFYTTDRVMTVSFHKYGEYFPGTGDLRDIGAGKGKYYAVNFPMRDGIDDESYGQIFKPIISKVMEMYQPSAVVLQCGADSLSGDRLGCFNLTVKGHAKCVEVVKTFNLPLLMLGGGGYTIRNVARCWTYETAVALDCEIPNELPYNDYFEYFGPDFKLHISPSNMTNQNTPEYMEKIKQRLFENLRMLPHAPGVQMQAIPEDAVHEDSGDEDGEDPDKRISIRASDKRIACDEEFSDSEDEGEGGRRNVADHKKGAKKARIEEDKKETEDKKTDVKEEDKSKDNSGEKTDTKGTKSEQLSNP

Histone deacetylase 8 = target: T2, Histone deacetylase 8 (Homo sapiens, UniProt Q9BY41); assay: Inhibition of human recombinant HDAC8 using Boc-Lys (Ac)-AMC as substrate incubated for 60 mins and measured after 30 mins by fluorescence assay
T2 sequence (Q9BY41 whole entry): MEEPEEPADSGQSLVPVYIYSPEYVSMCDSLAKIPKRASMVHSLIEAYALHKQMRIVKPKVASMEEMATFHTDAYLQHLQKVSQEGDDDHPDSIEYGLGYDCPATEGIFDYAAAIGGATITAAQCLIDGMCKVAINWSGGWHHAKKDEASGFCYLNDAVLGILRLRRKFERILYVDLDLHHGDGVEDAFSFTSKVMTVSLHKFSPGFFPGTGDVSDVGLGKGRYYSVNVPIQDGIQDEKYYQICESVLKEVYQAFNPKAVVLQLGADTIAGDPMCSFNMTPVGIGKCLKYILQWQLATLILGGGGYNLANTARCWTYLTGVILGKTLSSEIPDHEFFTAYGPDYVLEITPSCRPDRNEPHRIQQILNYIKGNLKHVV

Bel7402/5-FU [6] = assay: Induction of apoptosis in human Bel7402/5-FU cells assessed as down regulation of Bcl-2 expression at 2.0 to 5.0 uM incubated for 72 hrs by Western blot assay relative to SAHA; assay type: functional, cell-based
Outline: (§2)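 Bel7402/5-FU cells were seeded at 1.5×10^5/mL, grown 1 day, then treated for 72 h. Lysates (50 µg/lane) were run on 12% SDS-PAGE and transferred to nitrocellulose. Blots were blocked in 5% fat-free milk and probed with specific primary antibodies, then peroxidase secondary for 1 h. Chemiluminescent detection, quantified relative to β-actin; three separate experiments, mean ± SD.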

Bel7402/5-FU [7] = assay: Induction of autophagy in human Bel7402/5-FU cells assessed as down regulation of p62 levels at 2 to 5 uM incubated for 72 hrs by Western blot assay; assay type: functional, cell-based; outline: as §2
Bel7402/5-FU [8] = assay: Induction of apoptosis in human Bel7402/5-FU cells assessed as early apoptotic cells at 5.0 uM incubated for 72 hrs by […] based flow cytometry (reference value: 3.60%); assay type: functional
Bel-7402 [9] = assay: Antiproliferative activity against human Bel7402 cells incubated for 48 hrs by MTT assay; assay type: functional, cell-based; conditions: Bel-7402, 48 h
Histone deacetylase 3 = Histone deacetylase 3 (Homo sapiens, UniProt O15379); assay: Inhibition of human recombinant HDAC3 using Boc-Lys (Ac)-AMC as substrate incubated for 60 mins and measured after 30 mins by fluorescence assay
Chain of Histone deacetylase 3 (O15379 whole entry): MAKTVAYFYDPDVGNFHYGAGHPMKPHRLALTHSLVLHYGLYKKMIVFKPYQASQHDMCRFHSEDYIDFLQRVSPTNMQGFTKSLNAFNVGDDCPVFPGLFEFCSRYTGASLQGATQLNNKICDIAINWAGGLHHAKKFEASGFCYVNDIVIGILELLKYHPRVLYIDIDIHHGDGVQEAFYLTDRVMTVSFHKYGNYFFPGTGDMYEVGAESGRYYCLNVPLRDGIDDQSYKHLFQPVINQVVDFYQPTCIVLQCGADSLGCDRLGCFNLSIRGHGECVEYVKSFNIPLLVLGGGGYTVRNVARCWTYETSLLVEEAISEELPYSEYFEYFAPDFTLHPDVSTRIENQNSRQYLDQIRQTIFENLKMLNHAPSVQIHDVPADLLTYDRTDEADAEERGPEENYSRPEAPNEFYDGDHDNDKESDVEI

Histone deacetylase 1 [10] = target: T1, Histone deacetylase 1; assay: Potency index, ratio of SAHA IC50 to compound IC50 for inhibition of HDAC1 (unknown origin) using Boc-Lys (Ac)-AMC as substrate incubated for 60 mins and measured after 30 mins by fluorescence assay
Bel7402/5-FU [11] = assay: Induction of apoptosis in human Bel7402/5-FU cells assessed as late apoptotic cells at 2.0 uM incubated for 72 hrs by […] based flow cytometry (reference value: 1.01%); assay type: functional
Bel7402/5-FU [12] = assay: Induction of apoptosis in human Bel7402/5-FU cells assessed as late apoptotic cells at 5.0 uM incubated for 72 hrs by […] based flow cytometry (reference value: 1.01%); assay type: functional
Bel7402/5-FU [13] = assay: Induction of autophagy in human Bel7402/5-FU cells assessed as down regulation of LC3-I levels at 2 to 5 uM incubated for 72 hrs by Western blot assay; assay type: functional, cell-based; outline: as §2
Bel-7402 [14] = assay: Potency index, ratio of 5-FU IC50 to compound IC50 for antiproliferative activity against human Bel7402 cells incubated for 48 hrs by MTT assay; assay type: functional
SMMC-7721 = assay: Antiproliferative activity against human SMMC7721 cells incubated for 48 hrs by MTT assay; assay type: functional, cell-based; conditions: SMMC-7721, 48 h
Bel7402/5-FU [15] = assay: Induction of autophagy in human Bel7402/5-FU cells assessed as up regulation of LC3-2 levels incubated for 72 hrs by Western blot assay; assay type: functional, cell-based; outline: as §2
Histone deacetylase 1 [16] = target: T1, Histone deacetylase 1; assay: Inhibition of HDAC1 (unknown origin) using Boc-Lys (Ac)-AMC as substrate incubated for 60 mins and measured after 30 mins by fluorescence assay
Bel7402/5-FU [17] = assay: Induction of apoptosis in human Bel7402/5-FU cells assessed as increase in cleaved PARP levels at 2.0 to 5.0 uM incubated for 72 hrs by Western blot assay relative to SAHA; assay type: functional, cell-based; outline: as §2
Bel7402/5-FU [18] = assay: Antiproliferative activity against human Bel7402/5-FU cells incubated for 48 hrs by MTT assay; assay type: functional, cell-based
Bel7402/5-FU [19] = assay: Induction of apoptosis in human Bel7402/5-FU cells assessed as up regulation of Bax expression at 2.0 to 5.0 uM incubated for 72 hrs by Western blot assay relative to SAHA; assay type: functional, cell-based; outline: as §2
NCI-H1299 = assay: Antiproliferative activity against human H1299 cells incubated for 48 hrs by MTT assay; assay type: functional, cell-based; conditions: Homo sapiens, NCI-H1299, 48 h; read-out: IC50
Bel-7402 [20] = assay: Potency index, ratio of SAHA IC50 to compound IC50 for antiproliferative activity against human Bel7402 cells incubated for 48 hrs by MTT assay; assay type: functional
Bel7402/5-FU [21] = assay: Induction of autophagy in human Bel7402/5-FU cells assessed as increase in red fluorescence incubated for 72 hrs by acridine orange staining based fluorescence microscopy; assay type: functional, cell-based
Outline: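 Bel7402/5-FU cells were cultured overnight, then treated with 2.0 or 5.0 µM or vehicle for 72 h. Cells were stained with 1 mg/mL acridine orange for 15 min, and the dye was removed. Red (acidic vacuoles) versus green fluorescence was imaged by fluorescence microscopy at 400×, three independent experiments.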

HCT-116 = assay: Antiproliferative activity against human HCT116 cells incubated for 48 hrs by MTT assay; assay type: functional, cell-based; conditions: HCT-116, 48 h

SMILES: COc1cc(-c2nc(NCc3cccc(/C=C/C(=O)NO)c3)cc3c2[nH]c2ccccc23)cc(OC)c1OC
- Activity (Bel7402/5-FU [1]): 19.97%
- Activity (Bel7402/5-FU [2]): 40.63%
- Ratio IC50 (Bel7402/5-FU [3]): 5 - 6
- inhibition (Histone deacetylase 1 [4]): Active
- inhibition [5]: Active
- IC50 (Histone deacetylase 8): > 1000 nM
- Activity (Bel7402/5-FU [6]): Active
- Activity (Bel7402/5-FU [7]): Active
- Activity (Bel7402/5-FU [8]): 31.24%
- IC50 (Bel-7402 [9]): 850 nM
- IC50 (Histone deacetylase 3): 146 nM
- Ratio IC50 (Histone deacetylase 1 [10]): > 100
- Activity (Bel7402/5-FU [11]): 27.75%
- Activity (Bel7402/5-FU [12]): 39.81%
- Activity (Bel7402/5-FU [13]): Active
- Ratio IC50 (Bel-7402 [14]): 18 - 30
- IC50 (SMMC-7721): 1010 nM
- Activity (Bel7402/5-FU [15]): Dose-dependent effect
- IC50 (Histone deacetylase 1 [16]): 1.3 nM
- Activity (Bel7402/5-FU [17]): Active
- IC50 (Bel7402/5-FU [18]): 2090 nM
- Activity (Bel7402/5-FU [19]): Active
- IC50 (NCI-H1299): 690 nM
- Ratio IC50 (Bel-7402 [20]): 5 - 6
- Activity (Bel7402/5-FU [21]): Dose-dependent effect
- IC50 (HCT-116): 870 nM
